Results from ChEMBL document CHEMBL1806443, “Novel imidazo[4,5-b]pyridine and triaza-benzo[c]fluorene derivatives: synthesis, antiproliferative activity and DNA binding studies” (Eur J Med Chem, 2011).
Active and inactive are the calls of the source. The rule behind the calls is not given here.

Key:
SW-620 [1] = assay: Cell cycle arrest in human SW620 cells assessed as accumulation at G1 phase at 1 uM after 24 hrs by propidium iodide staining based flow cytometeric analysis (reference value: 29.3 +/- 1.5%); format: functional
WI-38 = assay: Antiproliferative activity against human WI38 cells after 72 hrs by MTT assay; format: cell-based; details: Homo sapiens, WI-38, 72 h
In short: (§1)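 Monolayer cells in DMEM with 10% FBS, 2 mM L-glutamine, penicillin and streptomycin at 37 °C, 5% CO2. Seeded at 3000-6000 cells/well by doubling time on day 0. Five 10-fold dilutions (0.01–100 µM) were added and incubated 72 h. MTT read-out, converted to percentage growth. IC50 by linear regression between bracketing concentrations. Quadruplicate points, three independent experiments, ANOVA/Tukey p<0.05.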

MCF7 [2] = assay: Antiproliferative activity against human MCF7 cells after 72 hrs by MTT assay; format: functional, cell-based; details: Homo sapiens, MCF7, 72 h; in short: as §1
MIA PaCa-2 [3] = assay: Cell cycle arrest in human MIAPaCa2 cells assessed as accumulation at G2/M phase at 10 uM after 24 hrs by propidium iodide staining based flow cytometeric analysis (reference value: 19.5 +/- 3.9%); format: functional
SW-620 [4] = assay: Antiproliferative activity against human SW620 cells after 72 hrs by MTT assay; format: functional, cell-based; details: Homo sapiens, SW-620, 72 h; in short: as §1
MIA PaCa-2 [5] = assay: Cell cycle arrest in human MIAPaCa2 cells assessed as accumulation at G2/M phase at 5 uM after 24 hrs by propidium iodide staining based flow cytometeric analysis (reference value: 19.5 +/- 3.9%); format: functional
MIA PaCa-2 [6] = assay: Antiproliferative activity against human MIAPaCa2 cells at 0.1 to 10 uM after 72 hrs by MTT assay; format: functional, cell-based; in short: as §1
MIA PaCa-2 [7] = assay: Cell cycle arrest in human MIAPaCa2 cells assessed as accumulation at G1 phase at 10 uM after 24 hrs by propidium iodide staining based flow cytometeric analysis (reference value: 51.2 +/- 2.7%); format: functional
MIA PaCa-2 [8] = assay: Antiproliferative activity against human MIAPaCa2 cells after 72 hrs by MTT assay; format: functional, cell-based; details: Homo sapiens, MIA PaCa-2, 72 h; in short: as §1
HeLa [9] = assay: Cytostatic activity against human HeLa cells at 1 to 10 uM after 72 hrs by MTT assay; format: functional, cell-based
In short: (§2)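 Monolayers in DMEM with 10% FBS, 2 mM L-glutamine, penicillin and streptomycin (37 °C, 5% CO2) were seeded at 3000–6000 cells/well on day 0. Five 10-fold dilutions (0.01–100 µM) were added, followed by 72-h incubation and MTT read-out. Absorbances were converted to percentage growth by the NIH formulae. Each point was run in quadruplicate in three experiments; ANOVA with Tukey test.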

MIA PaCa-2 [10] = assay: Cell cycle arrest in human MIAPaCa2 cells assessed as accumulation at G1 phase at 1 uM after 48 hrs by propidium iodide staining based flow cytometeric analysis (reference value: 65.2 +/- 1.9%); format: functional
MCF7 [11] = assay: Antiproliferative activity against human MCF7 cells at 0.1 to 10 uM after 72 hrs by MTT assay; format: functional, cell-based; in short: as §1
MCF7 [12] = assay: Cytostatic activity against human MCF7 cells at 1 to 10 uM after 72 hrs by MTT assay; format: functional, cell-based; in short: as §2
MIA PaCa-2 [13] = assay: Cell cycle arrest in human MIAPaCa2 cells assessed as accumulation at subG1 phase at 10 uM after 48 hrs by propidium iodide staining based flow cytometeric analysis (reference value: 46.8 +/- 0.7%); format: functional
SW-620 [14] = assay: Cell cycle arrest in human SW620 cells assessed as accumulation at subG1 phase at 10 uM after 48 hrs by propidium iodide staining based flow cytometeric analysis (reference value: 29.1 +/- 1.1%); format: functional
In short: (§3)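 Cells seeded at 3 × 10^4 per well and treated 24 h later with 1, 5 or 10 µM for 24 and 48 h. Adherent and floating cells were pooled, washed in PBS and fixed in 70% ethanol. They were then stained with propidium iodide 10 µg/mL plus RNase A 0.2 µg/mL. Flow cytometry counted 10000 events; each point was run in triplicate; significance was taken at p < 0.05.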

SW-620 [15] = assay: Cell cycle arrest in human SW620 cells assessed as accumulation at G1 phase at 10 uM after 48 hrs by propidium iodide staining based flow cytometeric analysis (reference value: 52.7 +/- 0.9%); format: functional
SK-BR-3 = assay: Antiproliferative activity against human SKBR3 cells at 0.1 to 10 uM after 72 hrs by MTT assay; format: functional, cell-based; in short: as §1
SW-620 [16] = assay: Cell cycle arrest in human SW620 cells assessed as accumulation at G2/M phase at 5 uM after 24 hrs by propidium iodide staining based flow cytometeric analysis (reference value: 22.3 +/- 2.9%); format: functional
SW-620 [17] = assay: Cell cycle arrest in human SW620 cells assessed as accumulation at G2/M phase at 5 uM after 48 hrs by propidium iodide staining based flow cytometeric analysis (reference value: 16.1 +/- 0.9%); format: functional
HEp-2 [18] = assay: Antiproliferative activity against human Hep2 cells at 0.1 to 10 uM after 72 hrs by MTT assay; format: functional, cell-based; in short: as §1
SW-620 [19] = assay: Cell cycle arrest in human SW620 cells assessed as accumulation at subG1 phase at 10 uM after 24 hrs by propidium iodide staining based flow cytometeric analysis (reference value: 18 +/- 1%); format: functional; in short: as §3
MIA PaCa-2 [20] = assay: Cell cycle arrest in human MIAPaCa2 cells assessed as accumulation at subG1 phase at 10 uM after 24 hrs by propidium iodide staining based flow cytometeric analysis (reference value: 48.7 +/- 0.7%); format: functional
HEp-2 [21] = assay: Antiproliferative activity against human Hep2 cells after 72 hrs by MTT assay; format: functional, cell-based; details: Homo sapiens, HEp-2, 72 h; in short: as §1
SW-620 [22] = assay: Antiproliferative activity against human SW620 cells at 0.1 to 10 uM after 72 hrs by MTT assay; format: functional, cell-based; in short: as §1
HeLa [23] = assay: Antiproliferative activity against human HeLa cells at 0.1 to 10 uM after 72 hrs by MTT assay; format: functional, cell-based; in short: as §1
MIA PaCa-2 [24] = assay: Cell cycle arrest in human MIAPaCa2 cells assessed as accumulation at subG1 phase at 1 uM after 24 hrs by propidium iodide staining based flow cytometeric analysis (reference value: 48.7 +/- 0.7%); format: functional
MIA PaCa-2 [25] = assay: Cell cycle arrest in human MIAPaCa2 cells assessed as accumulation at G1 phase at 10 uM after 48 hrs by propidium iodide staining based flow cytometeric analysis (reference value: 65.2 +/- 1.9%); format: functional
SW-620 [26] = assay: Cell cycle arrest in human SW620 cells assessed as accumulation at subG1 phase at 1 uM after 24 hrs by propidium iodide staining based flow cytometeric analysis (reference value: 18 +/- 1%); format: functional
Nucleic Acid = assay: Binding affinity to calf thymus DNA assessed as change in melting temperature at compound to polynucleotide ratio of 0.3 by UV-VIS spectroscopic analysis; format: nucleic-acid assay; details: Bos taurus
In short: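 ct-DNA alone or with compound at set r = [compound]/[polynucleotide], in cacodylate buffer pH 7.0, I = 0.05 mol dm^-3. Absorbance at 260 nm followed against temperature, ligand absorbance subtracted, curves normalized. Tm is the transition midpoint, from the first-derivative maximum or by tangent method. ΔTm = Tm(complex) − Tm(free DNA), mean of ≥2 runs, error ±0.5 °C.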

SW-620 [27] = assay: Cell cycle arrest in human SW620 cells assessed as accumulation at S phase at 5 uM after 24 hrs by propidium iodide staining based flow cytometeric analysis (reference value: 48.4 +/- 1.4%); format: functional

For Cl.c1cnc2nc3ccc4ccc(C5=NCCN5)cc4n3c2c1, the Activity (SW-620 [1]) was 54.3%, the IC50 (WI-38) was 1770 nM and the IC50 (MCF7 [2]) was 6540 nM. The Activity (MIA PaCa-2 [3]) was 18.3%, the IC50 (SW-620 [4]) was 640 nM and the Activity (MIA PaCa-2 [5]) was 18.3%. For the same compound, the Activity (MIA PaCa-2 [6]) was “Active”, the Activity (MIA PaCa-2 [7]) was 52.4% and the IC50 (MIA PaCa-2 [8]) was 740 nM. The Activity (HeLa [9]) was “Active”, the Activity (MIA PaCa-2 [10]) was 42.4% and the Activity (MCF7 [11]) was “Active”. For the same compound, the Activity (MCF7 [12]) was “Active”, the Activity (MIA PaCa-2 [13]) was 39.3% and the Activity (SW-620 [14]) was 40.6%. The Activity (SW-620 [15]) was 39.9%, the Activity (SK-BR-3) was “Active” and the Activity (SW-620 [16]) was 2.1%. The Activity (SW-620 [17]) was 1.5%, the Activity (HEp-2 [18]) was “Active” and the Activity (SW-620 [19]) was 20.1%. For the same compound, the Activity (MIA PaCa-2 [20]) was 50.2%, the IC50 (HEp-2 [21]) was 270 nM and the Activity (SW-620 [22]) was “Active”. The Activity (HeLa [23]) was “Active”, the Activity (MIA PaCa-2 [24]) was 57.8% and the Activity (MIA PaCa-2 [25]) was 26.1%. For the same compound, the Activity (SW-620 [26]) was 14.3%, the ΔTm (Nucleic Acid) was 6.4 °C and the Activity (SW-620 [27]) was 11.8%.
